The source made the active and inactive calls. The rule behind the calls is not given here.
system: Schistosoma mansoni; test: Antiparasitic activity against Schistosoma mansoni infected in female Swiss-Webster mouse assessed as worm killing at 50 uM after 144 hrs by stereomicroscopy; settings: not given

SMILES	Activity
NC(=O)c1c(C(=O)N2CC(=O)N3CCc4ccccc4C3C2)no[n+]1[O-] (stereo not given)	80%
NC(=O)c1nonc1C(=O)N1CC(=O)N2CCc3ccccc3C2C1 (stereo not given)	23%
COC(=O)c1c(C(=O)N2CC(=O)N3CCc4ccccc4C3C2)no[n+]1[O-] (stereo not given)	50%
COC(=O)c1nonc1C(=O)N1CC(=O)N2CCc3ccccc3C2C1 (stereo not given)	18%
O=C(C1CCCCC1)N1CC(=O)N2CCc3ccccc3C2C1 (racemic) [PRAZIQUANTEL]	40%
N#Cc1nonc1C(=O)N1CC(=O)N2CCc3ccccc3C2C1 (stereo not given)	25%

system: Schistosoma mansoni; test: Antiparasitic activity against Schistosoma mansoni infected in female Swiss-Webster mouse assessed as worm killing at 10 uM after 144 hrs by stereomicroscopy; settings: not given

SMILES	Activity
NC(=O)c1c(C(=O)N2CC(=O)N3CCc4ccccc4C3C2)no[n+]1[O-] (stereo not given)	30%
N#Cc1c(C(=O)N2CC(=O)N3CCc4ccccc4C3C2)no[n+]1[O-] (stereo not given)	30%
NC(=O)c1nonc1C(=O)N1CC(=O)N2CCc3ccccc3C2C1 (stereo not given)	23%
COC(=O)c1c(C(=O)N2CC(=O)N3CCc4ccccc4C3C2)no[n+]1[O-] (stereo not given)	23%
COC(=O)c1nonc1C(=O)N1CC(=O)N2CCc3ccccc3C2C1 (stereo not given)	15%
O=C(C1CCCCC1)N1CC(=O)N2CCc3ccccc3C2C1 (racemic) [PRAZIQUANTEL]	15%
N#Cc1nonc1C(=O)N1CC(=O)N2CCc3ccccc3C2C1 (stereo not given)	20%

system: Schistosoma mansoni; test: Antiparasitic activity against Schistosoma mansoni cercariae infected in female Swiss-Webster mouse assessed as female worm contraction at 10 uM after 24 to 48 hrs by stereomicroscopy; format: functional, organism-based; settings: not given
Method in brief: (§1)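 Adult worms were washed in RPMI 1640 with 25 mM HEPES, penicillin, streptomycin and 10% FBS, then held 15–20 per well overnight at 37°C in 5% CO₂. Medium was renewed the next day. Compounds from 10 mM DMSO stocks were added at 10 or 50 μM, with equal DMSO volumes in all wells and DMSO-only negative controls. After compound removal, morphology and mobility were followed over days.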

SMILES	Activity
N#Cc1c(C(=O)N2CC(=O)N3CCc4ccccc4C3C2)no[n+]1[O-] (stereo not given)	Active

molecular target: T1, Thioredoxin glutathione reductase (Schistosoma mansoni, UniProt Q962Y6); test: Inhibition of Schistosoma mansoni recombinant thioredoxin glutathione reductase assessed as 5-thio-2nitrobezoic acid formation after 3 mins; settings: not given
T1 sequence (Q962Y6 whole entry): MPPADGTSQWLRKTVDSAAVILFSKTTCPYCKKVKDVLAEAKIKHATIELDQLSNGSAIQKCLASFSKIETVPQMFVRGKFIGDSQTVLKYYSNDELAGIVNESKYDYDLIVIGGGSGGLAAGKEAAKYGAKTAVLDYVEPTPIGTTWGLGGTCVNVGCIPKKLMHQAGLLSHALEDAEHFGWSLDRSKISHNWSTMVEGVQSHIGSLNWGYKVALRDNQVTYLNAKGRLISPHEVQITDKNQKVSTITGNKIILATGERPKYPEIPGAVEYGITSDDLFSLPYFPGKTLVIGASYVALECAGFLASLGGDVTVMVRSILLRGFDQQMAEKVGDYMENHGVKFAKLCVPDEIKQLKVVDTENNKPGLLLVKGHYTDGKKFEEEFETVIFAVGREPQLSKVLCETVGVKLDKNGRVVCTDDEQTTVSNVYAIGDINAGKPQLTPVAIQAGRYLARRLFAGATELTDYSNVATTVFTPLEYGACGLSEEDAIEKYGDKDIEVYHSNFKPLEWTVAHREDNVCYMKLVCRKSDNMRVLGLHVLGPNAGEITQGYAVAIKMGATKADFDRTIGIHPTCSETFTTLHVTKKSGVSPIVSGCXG

SMILES	IC50
O=C(C1CCCCC1)N1CC(=O)N2CCc3ccccc3C2C1 (racemic) [PRAZIQUANTEL]	Not Active

same assay, conditions: read-out: IC50

SMILES	IC50
NC(=O)c1c(C(=O)N2CC(=O)N3CCc4ccccc4C3C2)no[n+]1[O-] (stereo not given)	10 nM
O=C(C1CCCCC1)N1CC(=O)N2CCc3ccc(OCCCOc4nonc4S(=O)(=O)c4ccccc4)cc3C2C1 (stereo not given)	> 50000 nM
O=C(C1CCCCC1)N1CC(=O)N2CCc3ccc(OCCCOc4no[n+]([O-])c4S(=O)(=O)c4ccccc4)cc3C2C1 (stereo not given)	8500 nM
N#Cc1c(C(=O)N2CC(=O)N3CCc4ccccc4C3C2)no[n+]1[O-] (stereo not given)	316 nM
N#Cc1nonc1COc1ccc2c(c1)C1CN(C(=O)C3CCCCC3)CC(=O)N1CC2 (stereo not given)	> 50000 nM
N#Cc1c(COc2ccc3c(c2)C2CN(C(=O)C4CCCCC4)CC(=O)N2CC3)no[n+]1[O-] (stereo not given)	350 nM
NC(=O)c1nonc1COc1ccc2c(c1)C1CN(C(=O)C3CCCCC3)CC(=O)N1CC2 (stereo not given)	> 50000 nM
NC(=O)c1nonc1C(=O)N1CC(=O)N2CCc3ccccc3C2C1 (stereo not given)	> 50000 nM
COC(=O)c1c(C(=O)N2CC(=O)N3CCc4ccccc4C3C2)no[n+]1[O-] (stereo not given)	148 nM
NC(=O)c1c(COc2ccc3c(c2)C2CN(C(=O)C4CCCCC4)CC(=O)N2CC3)no[n+]1[O-] (stereo not given)	83 nM
COC(=O)c1nonc1C(=O)N1CC(=O)N2CCc3ccccc3C2C1 (stereo not given)	> 50000 nM
N#Cc1nonc1C(=O)N1CC(=O)N2CCc3ccccc3C2C1 (stereo not given)	> 50000 nM

system: Schistosoma mansoni; test: Antiparasitic activity against Schistosoma mansoni infected in female Swiss-Webster mouse assessed as worm killing at 50 uM after 24 hrs by stereomicroscopy; format: functional, organism-based; settings: not given
Method in brief: as §1

SMILES	Activity
O=C(C1CCCCC1)N1CC(=O)N2CCc3ccc(OCCCOc4no[n+]([O-])c4S(=O)(=O)c4ccccc4)cc3C2C1 (stereo not given)	Active
N#Cc1c(COc2ccc3c(c2)C2CN(C(=O)C4CCCCC4)CC(=O)N2CC3)no[n+]1[O-] (stereo not given)	Active
N#Cc1c(-c2ccccc2)no[n+]1[O-] [FUROXAN]	Active

system: Schistosoma mansoni; test: Antiparasitic activity against Schistosoma mansoni cercariae infected in female Swiss-Webster mouse assessed as worm contraction at 50 uM after 24 to 48 hrs by stereomicroscopy; format: functional, organism-based; settings: not given
Method in brief: as §1

SMILES	Activity
NC(=O)c1c(C(=O)N2CC(=O)N3CCc4ccccc4C3C2)no[n+]1[O-] (stereo not given)	Active
O=C(C1CCCCC1)N1CC(=O)N2CCc3ccc(OCCCOc4nonc4S(=O)(=O)c4ccccc4)cc3C2C1 (stereo not given)	Active
N#Cc1c(C(=O)N2CC(=O)N3CCc4ccccc4C3C2)no[n+]1[O-] (stereo not given)	Active
N#Cc1nonc1COc1ccc2c(c1)C1CN(C(=O)C3CCCCC3)CC(=O)N1CC2 (stereo not given)	Active
N#Cc1c(COc2ccc3c(c2)C2CN(C(=O)C4CCCCC4)CC(=O)N2CC3)no[n+]1[O-] (stereo not given)	Active
NC(=O)c1nonc1COc1ccc2c(c1)C1CN(C(=O)C3CCCCC3)CC(=O)N1CC2 (stereo not given)	inactive
NC(=O)c1nonc1C(=O)N1CC(=O)N2CCc3ccccc3C2C1 (stereo not given)	Active
COC(=O)c1c(C(=O)N2CC(=O)N3CCc4ccccc4C3C2)no[n+]1[O-] (stereo not given)	Active
NC(=O)c1c(COc2ccc3c(c2)C2CN(C(=O)C4CCCCC4)CC(=O)N2CC3)no[n+]1[O-] (stereo not given)	inactive
COC(=O)c1nonc1C(=O)N1CC(=O)N2CCc3ccccc3C2C1 (stereo not given)	Active
O=C(C1CCCCC1)N1CC(=O)N2CCc3ccccc3C2C1 (racemic) [PRAZIQUANTEL]	Active
N#Cc1nonc1C(=O)N1CC(=O)N2CCc3ccccc3C2C1 (stereo not given)	Active
N#Cc1c(-c2ccccc2)no[n+]1[O-] [FUROXAN]	inactive

system: Schistosoma mansoni; test: Antiparasitic activity against Schistosoma mansoni cercariae infected in female Swiss-Webster mouse assessed as worm contraction at 10 uM after 24 to 48 hrs by stereomicroscopy; format: functional, organism-based; settings: not given
Method in brief: as §1

SMILES	Activity
NC(=O)c1c(C(=O)N2CC(=O)N3CCc4ccccc4C3C2)no[n+]1[O-] (stereo not given)	Active
O=C(C1CCCCC1)N1CC(=O)N2CCc3ccc(OCCCOc4nonc4S(=O)(=O)c4ccccc4)cc3C2C1 (stereo not given)	Active
O=C(C1CCCCC1)N1CC(=O)N2CCc3ccc(OCCCOc4no[n+]([O-])c4S(=O)(=O)c4ccccc4)cc3C2C1 (stereo not given)	inactive
N#Cc1nonc1COc1ccc2c(c1)C1CN(C(=O)C3CCCCC3)CC(=O)N1CC2 (stereo not given)	inactive
N#Cc1c(COc2ccc3c(c2)C2CN(C(=O)C4CCCCC4)CC(=O)N2CC3)no[n+]1[O-] (stereo not given)	inactive
NC(=O)c1nonc1COc1ccc2c(c1)C1CN(C(=O)C3CCCCC3)CC(=O)N1CC2 (stereo not given)	inactive
NC(=O)c1nonc1C(=O)N1CC(=O)N2CCc3ccccc3C2C1 (stereo not given)	Active
COC(=O)c1c(C(=O)N2CC(=O)N3CCc4ccccc4C3C2)no[n+]1[O-] (stereo not given)	Active
NC(=O)c1c(COc2ccc3c(c2)C2CN(C(=O)C4CCCCC4)CC(=O)N2CC3)no[n+]1[O-] (stereo not given)	inactive
COC(=O)c1nonc1C(=O)N1CC(=O)N2CCc3ccccc3C2C1 (stereo not given)	Active
O=C(C1CCCCC1)N1CC(=O)N2CCc3ccccc3C2C1 (racemic) [PRAZIQUANTEL]	Active
N#Cc1nonc1C(=O)N1CC(=O)N2CCc3ccccc3C2C1 (stereo not given)	Active
N#Cc1c(-c2ccccc2)no[n+]1[O-] [FUROXAN]	inactive

system: Schistosoma mansoni; test: Antiparasitic activity against Schistosoma mansoni infected in female Swiss-Webster mouse assessed as worm killing at 50 uM after 48 hrs by stereomicroscopy; format: functional; settings: not given
Method in brief: (§2)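 Adult S. mansoni worms were washed in complete RPMI 1640 with 25 mM HEPES, penicillin, streptomycin and 10% FBS. They were held 15–20 per well overnight at 37°C in 5% CO₂, then moved to fresh medium. Compounds from 10 mM DMSO stocks were added to final 10 or 50 μM. Controls received an equal volume of DMSO, and worm death was scored.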

SMILES	Activity
O=C(C1CCCCC1)N1CC(=O)N2CCc3ccc(OCCCOc4nonc4S(=O)(=O)c4ccccc4)cc3C2C1 (stereo not given)	inactive
N#Cc1nonc1COc1ccc2c(c1)C1CN(C(=O)C3CCCCC3)CC(=O)N1CC2 (stereo not given)	inactive
NC(=O)c1nonc1COc1ccc2c(c1)C1CN(C(=O)C3CCCCC3)CC(=O)N1CC2 (stereo not given)	inactive
NC(=O)c1c(COc2ccc3c(c2)C2CN(C(=O)C4CCCCC4)CC(=O)N2CC3)no[n+]1[O-] (stereo not given)	inactive

system: Schistosoma mansoni; test: Antiparasitic activity against Schistosoma mansoni cercariae infected in female Swiss-Webster mouse assessed as male worm contraction at 50 uM after 24 to 48 hrs by stereomicroscopy; format: functional, organism-based; settings: not given
Method in brief: as §1

SMILES	Activity
O=C(C1CCCCC1)N1CC(=O)N2CCc3ccc(OCCCOc4no[n+]([O-])c4S(=O)(=O)c4ccccc4)cc3C2C1 (stereo not given)	Active

system: not listed separately; test: Induction of NO release in pH 7.4 buffer solution at 5:1 excess of L-cysteine after 1 hr incubation by Griess assay; format: physicochemical; settings: pH 7.4, 1 h
Method in brief: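 Compound was incubated 1 hr at 37 °C in pH 7.4 buffer with a 5:1 molar excess of L-cysteine. Nitrite was measured by Griess reaction and reported as % NO₂⁻ (mol/mol) ± SE.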

SMILES	Activity
NC(=O)c1c(C(=O)N2CC(=O)N3CCc4ccccc4C3C2)no[n+]1[O-] (stereo not given)	1.8%
O=C(C1CCCCC1)N1CC(=O)N2CCc3ccc(OCCCOc4no[n+]([O-])c4S(=O)(=O)c4ccccc4)cc3C2C1 (stereo not given)	15.7%
N#Cc1c(C(=O)N2CC(=O)N3CCc4ccccc4C3C2)no[n+]1[O-] (stereo not given)	56.2%
N#Cc1c(COc2ccc3c(c2)C2CN(C(=O)C4CCCCC4)CC(=O)N2CC3)no[n+]1[O-] (stereo not given)	33.8%
COC(=O)c1c(C(=O)N2CC(=O)N3CCc4ccccc4C3C2)no[n+]1[O-] (stereo not given)	< 1%
NC(=O)c1c(COc2ccc3c(c2)C2CN(C(=O)C4CCCCC4)CC(=O)N2CC3)no[n+]1[O-] (stereo not given)	1.1%

system: Schistosoma mansoni; test: Antiparasitic activity against Schistosoma mansoni infected in female Swiss-Webster mouse assessed as worm killing at 50 uM after 72 hrs by stereomicroscopy; format: functional, organism-based; settings: not given
Method in brief: as §1

SMILES	Activity
N#Cc1c(C(=O)N2CC(=O)N3CCc4ccccc4C3C2)no[n+]1[O-] (stereo not given)	Active

system: Schistosoma mansoni; test: Antiparasitic activity against Schistosoma mansoni infected in female Swiss-Webster mouse assessed as worm killing at 10 uM after 96 hrs by stereomicroscopy; format: functional, organism-based; settings: not given
Method in brief: as §1

SMILES	Activity
N#Cc1c(-c2ccccc2)no[n+]1[O-] [FUROXAN]	Active

system: Schistosoma mansoni; test: Antiparasitic activity against Schistosoma mansoni infected in female Swiss-Webster mouse assessed as worm killing at 10 uM after 48 hrs by stereomicroscopy; format: functional; settings: not given
Method in brief: as §2

SMILES	Activity
O=C(C1CCCCC1)N1CC(=O)N2CCc3ccc(OCCCOc4nonc4S(=O)(=O)c4ccccc4)cc3C2C1 (stereo not given)	inactive
O=C(C1CCCCC1)N1CC(=O)N2CCc3ccc(OCCCOc4no[n+]([O-])c4S(=O)(=O)c4ccccc4)cc3C2C1 (stereo not given)	Active
N#Cc1nonc1COc1ccc2c(c1)C1CN(C(=O)C3CCCCC3)CC(=O)N1CC2 (stereo not given)	inactive
N#Cc1c(COc2ccc3c(c2)C2CN(C(=O)C4CCCCC4)CC(=O)N2CC3)no[n+]1[O-] (stereo not given)	inactive
NC(=O)c1nonc1COc1ccc2c(c1)C1CN(C(=O)C3CCCCC3)CC(=O)N1CC2 (stereo not given)	inactive
NC(=O)c1c(COc2ccc3c(c2)C2CN(C(=O)C4CCCCC4)CC(=O)N2CC3)no[n+]1[O-] (stereo not given)	inactive
